Active and inactive are the calls of the source. The calls are words filed in the database; no cut-off is given here.
Legend:
A-431 = test: Antiproliferative activity against human A431 cells after 48 hrs by quant dye staining-based UV spectroscopy; assay type: functional, cell-based; details: A-431, 48 h
[1] = molecular target: T1, Vascular endothelial growth factor receptor 2 (Homo sapiens, UniProt P35968); test: Inhibition of VEGFR2 phosphorylation in human U251 cells after 10 mins by FLISA; assay type: cell-based, U-251
T1 sequence (P35968 whole entry): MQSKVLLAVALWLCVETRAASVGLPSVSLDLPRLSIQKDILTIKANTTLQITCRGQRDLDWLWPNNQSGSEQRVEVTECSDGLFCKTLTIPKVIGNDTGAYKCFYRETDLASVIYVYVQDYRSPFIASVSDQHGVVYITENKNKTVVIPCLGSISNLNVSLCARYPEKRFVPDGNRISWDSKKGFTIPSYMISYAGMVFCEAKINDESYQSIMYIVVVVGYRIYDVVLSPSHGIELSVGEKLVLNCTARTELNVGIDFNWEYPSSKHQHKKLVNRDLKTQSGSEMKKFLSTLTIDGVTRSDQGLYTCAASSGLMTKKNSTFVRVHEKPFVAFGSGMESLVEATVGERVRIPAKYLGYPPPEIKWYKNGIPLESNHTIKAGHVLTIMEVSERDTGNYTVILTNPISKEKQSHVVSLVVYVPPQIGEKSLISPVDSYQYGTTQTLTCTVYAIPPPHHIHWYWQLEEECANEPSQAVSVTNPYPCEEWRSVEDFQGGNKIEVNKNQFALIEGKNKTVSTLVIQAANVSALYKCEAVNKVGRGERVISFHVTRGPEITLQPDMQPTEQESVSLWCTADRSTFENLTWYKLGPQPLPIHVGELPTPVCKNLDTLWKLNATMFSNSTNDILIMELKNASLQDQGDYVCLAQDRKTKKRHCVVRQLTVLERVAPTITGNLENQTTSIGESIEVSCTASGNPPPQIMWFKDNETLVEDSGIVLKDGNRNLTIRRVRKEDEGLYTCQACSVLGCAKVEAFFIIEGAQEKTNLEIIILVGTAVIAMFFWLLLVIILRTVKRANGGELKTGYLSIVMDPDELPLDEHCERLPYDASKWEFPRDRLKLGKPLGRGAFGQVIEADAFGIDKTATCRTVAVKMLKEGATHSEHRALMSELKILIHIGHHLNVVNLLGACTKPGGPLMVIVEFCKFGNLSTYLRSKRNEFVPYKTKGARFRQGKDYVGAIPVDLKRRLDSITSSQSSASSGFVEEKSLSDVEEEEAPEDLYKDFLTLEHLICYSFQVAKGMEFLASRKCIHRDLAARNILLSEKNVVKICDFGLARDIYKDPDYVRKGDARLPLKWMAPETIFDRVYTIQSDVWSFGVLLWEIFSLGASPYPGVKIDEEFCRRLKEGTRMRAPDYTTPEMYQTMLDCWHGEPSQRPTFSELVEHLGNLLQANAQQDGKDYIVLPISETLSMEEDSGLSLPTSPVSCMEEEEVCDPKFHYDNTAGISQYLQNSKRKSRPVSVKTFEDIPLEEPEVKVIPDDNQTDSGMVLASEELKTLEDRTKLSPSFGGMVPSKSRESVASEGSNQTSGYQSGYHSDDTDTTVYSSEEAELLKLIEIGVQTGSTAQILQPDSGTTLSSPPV

[2] = molecular target: Epidermal growth factor receptor (Homo sapiens, UniProt P00533); test: Inhibition of EGFR phosphorylation in human A431 cells after 10 mins by FLISA; assay type: cell-based, A-431
Sequence of Epidermal growth factor receptor (P00533 whole entry): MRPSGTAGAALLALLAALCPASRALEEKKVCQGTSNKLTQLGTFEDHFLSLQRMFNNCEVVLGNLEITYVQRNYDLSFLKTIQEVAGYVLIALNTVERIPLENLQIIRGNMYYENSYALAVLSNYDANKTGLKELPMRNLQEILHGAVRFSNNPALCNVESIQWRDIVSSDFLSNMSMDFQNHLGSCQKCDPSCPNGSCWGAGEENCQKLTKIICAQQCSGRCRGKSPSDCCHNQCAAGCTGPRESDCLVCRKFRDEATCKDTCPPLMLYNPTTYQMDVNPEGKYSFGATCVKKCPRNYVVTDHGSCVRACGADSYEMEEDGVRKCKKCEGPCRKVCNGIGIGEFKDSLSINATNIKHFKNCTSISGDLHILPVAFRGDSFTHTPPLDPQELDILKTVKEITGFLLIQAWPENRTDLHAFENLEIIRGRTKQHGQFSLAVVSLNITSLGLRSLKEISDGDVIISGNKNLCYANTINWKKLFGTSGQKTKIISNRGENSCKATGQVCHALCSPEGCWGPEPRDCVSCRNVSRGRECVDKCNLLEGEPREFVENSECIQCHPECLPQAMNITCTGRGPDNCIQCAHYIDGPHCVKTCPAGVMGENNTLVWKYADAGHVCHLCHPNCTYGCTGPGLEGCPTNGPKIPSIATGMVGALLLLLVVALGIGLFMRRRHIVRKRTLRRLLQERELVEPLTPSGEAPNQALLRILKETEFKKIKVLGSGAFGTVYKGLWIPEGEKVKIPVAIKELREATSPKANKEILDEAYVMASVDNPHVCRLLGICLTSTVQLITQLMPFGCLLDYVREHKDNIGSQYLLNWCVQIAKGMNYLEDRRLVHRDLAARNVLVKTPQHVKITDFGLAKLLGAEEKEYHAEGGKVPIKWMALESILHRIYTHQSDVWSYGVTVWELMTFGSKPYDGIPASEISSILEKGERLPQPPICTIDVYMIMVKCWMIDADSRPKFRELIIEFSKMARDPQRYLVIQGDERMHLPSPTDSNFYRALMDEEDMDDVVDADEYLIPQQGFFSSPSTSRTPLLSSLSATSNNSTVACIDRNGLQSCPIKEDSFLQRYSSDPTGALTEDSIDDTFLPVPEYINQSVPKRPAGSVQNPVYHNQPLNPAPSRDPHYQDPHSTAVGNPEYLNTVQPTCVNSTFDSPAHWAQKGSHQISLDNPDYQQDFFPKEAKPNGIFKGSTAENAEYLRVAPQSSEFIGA

[3] = molecular target: T2, Platelet-derived growth factor receptor beta (Homo sapiens, UniProt P09619); test: Inhibition of PDGFRbeta phosphorylation in human SF539 cells after 10 mins by FLISA
T2 sequence (P09619 whole entry): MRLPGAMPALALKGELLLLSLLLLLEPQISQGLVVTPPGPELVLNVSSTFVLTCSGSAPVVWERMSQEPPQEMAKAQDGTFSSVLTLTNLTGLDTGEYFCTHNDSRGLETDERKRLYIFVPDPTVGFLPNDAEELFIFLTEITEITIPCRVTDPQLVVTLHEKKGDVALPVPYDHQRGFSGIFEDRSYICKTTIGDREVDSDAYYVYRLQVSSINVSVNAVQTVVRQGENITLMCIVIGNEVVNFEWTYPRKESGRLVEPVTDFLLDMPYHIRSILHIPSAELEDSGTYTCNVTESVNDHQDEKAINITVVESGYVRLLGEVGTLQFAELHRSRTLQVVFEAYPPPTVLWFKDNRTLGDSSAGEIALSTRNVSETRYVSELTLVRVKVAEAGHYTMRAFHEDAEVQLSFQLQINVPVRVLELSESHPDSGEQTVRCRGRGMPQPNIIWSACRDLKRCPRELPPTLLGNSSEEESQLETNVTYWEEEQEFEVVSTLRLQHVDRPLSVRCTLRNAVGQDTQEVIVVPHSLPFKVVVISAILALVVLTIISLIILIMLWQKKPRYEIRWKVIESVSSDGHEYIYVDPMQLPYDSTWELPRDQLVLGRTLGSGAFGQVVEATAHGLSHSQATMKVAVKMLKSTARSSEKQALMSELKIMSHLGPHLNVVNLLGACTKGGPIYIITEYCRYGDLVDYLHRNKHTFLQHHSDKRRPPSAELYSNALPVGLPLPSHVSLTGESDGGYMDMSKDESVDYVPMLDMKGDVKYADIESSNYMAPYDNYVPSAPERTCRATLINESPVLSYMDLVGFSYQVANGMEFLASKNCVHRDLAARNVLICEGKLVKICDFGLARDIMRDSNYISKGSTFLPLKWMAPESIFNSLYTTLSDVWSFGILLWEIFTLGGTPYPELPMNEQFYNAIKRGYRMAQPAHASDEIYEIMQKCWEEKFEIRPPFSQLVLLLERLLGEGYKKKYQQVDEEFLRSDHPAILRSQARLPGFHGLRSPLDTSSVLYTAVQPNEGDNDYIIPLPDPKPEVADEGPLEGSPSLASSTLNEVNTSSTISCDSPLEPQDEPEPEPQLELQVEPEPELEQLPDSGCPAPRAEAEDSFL

[4] = molecular target: Vascular endothelial growth factor receptor 1 (Homo sapiens, UniProt P17948); test: Inhibition of VEGFR1 phosphorylation in human A498 cells after 10 mins by FLISA; assay type: cell-based
Sequence of Vascular endothelial growth factor receptor 1 (P17948 whole entry): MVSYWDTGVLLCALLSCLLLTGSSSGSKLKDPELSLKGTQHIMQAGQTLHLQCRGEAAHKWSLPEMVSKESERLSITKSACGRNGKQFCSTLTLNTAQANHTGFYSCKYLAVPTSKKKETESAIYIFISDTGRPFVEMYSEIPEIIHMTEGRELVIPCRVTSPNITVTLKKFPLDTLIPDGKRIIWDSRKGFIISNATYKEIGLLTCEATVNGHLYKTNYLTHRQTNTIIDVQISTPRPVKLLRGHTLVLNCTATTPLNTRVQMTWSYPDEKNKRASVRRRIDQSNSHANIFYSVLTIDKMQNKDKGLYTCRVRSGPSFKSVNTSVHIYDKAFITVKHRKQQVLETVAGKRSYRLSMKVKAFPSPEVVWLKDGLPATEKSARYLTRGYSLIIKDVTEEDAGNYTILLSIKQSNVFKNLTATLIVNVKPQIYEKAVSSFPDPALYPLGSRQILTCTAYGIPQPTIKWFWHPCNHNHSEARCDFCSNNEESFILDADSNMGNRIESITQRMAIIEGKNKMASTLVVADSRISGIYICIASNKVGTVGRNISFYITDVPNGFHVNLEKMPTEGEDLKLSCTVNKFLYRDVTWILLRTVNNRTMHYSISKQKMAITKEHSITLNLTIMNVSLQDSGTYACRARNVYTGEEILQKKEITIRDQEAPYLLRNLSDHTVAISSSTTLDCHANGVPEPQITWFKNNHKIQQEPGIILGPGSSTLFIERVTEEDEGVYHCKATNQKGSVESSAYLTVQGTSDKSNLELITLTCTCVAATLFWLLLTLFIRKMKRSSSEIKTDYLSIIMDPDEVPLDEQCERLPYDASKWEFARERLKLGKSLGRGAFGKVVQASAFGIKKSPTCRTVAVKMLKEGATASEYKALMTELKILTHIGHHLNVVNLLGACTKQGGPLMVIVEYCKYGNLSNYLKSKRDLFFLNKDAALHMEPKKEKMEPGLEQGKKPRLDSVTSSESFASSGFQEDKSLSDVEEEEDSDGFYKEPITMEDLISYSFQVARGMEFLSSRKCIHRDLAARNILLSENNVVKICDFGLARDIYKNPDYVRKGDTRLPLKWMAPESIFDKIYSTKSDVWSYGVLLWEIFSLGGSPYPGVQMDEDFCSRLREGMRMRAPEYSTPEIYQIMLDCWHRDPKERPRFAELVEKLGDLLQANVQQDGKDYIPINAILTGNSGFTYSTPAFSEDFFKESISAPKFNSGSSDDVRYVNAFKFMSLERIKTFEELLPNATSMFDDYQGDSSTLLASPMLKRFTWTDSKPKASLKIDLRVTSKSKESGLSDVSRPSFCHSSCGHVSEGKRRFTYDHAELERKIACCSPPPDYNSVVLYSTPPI

B16-F10 [5] = test: Antitumor activity against mouse B16F10 cells xenografted in NCr nu/nu mouse assessed as inhibition of tumor growth at 35 mg/kg, ip administered after 9 days of tumor implantation for weekly 3 times measured on day 28 post-implantation; assay type: functional, organism-based; parameters: dose 35 mg/kg
Method in brief: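 B16-F10 cells (50,000) implanted SQ behind the ear of 8-week-old male athymic NCr nu/nu mice, 5–6/group, two experiments. IP dosing in sterile water (from 30 mM DMSO stocks) Mon/Wed/Fri from day 9; water-only shams. Length, width and depth measured by calipers three times weekly; volume = L×W×D. Growth rate is the linear-regression slope from day 9 to day 28. Mean ± SEM, one-way ANOVA.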

[6] = molecular target: T1, Vascular endothelial growth factor receptor 2; test: Ratio of semaxanib IC50 to compound IC50 for VEGFR2 phosphorylation in human U251 cells; assay type: cell-based; details: U-251
B16-F10 [7] = test: Antitumor activity against mouse B16F10 cells xenografted in NCr nu/nu mouse assessed as antiangiogenic activity-related decrease in tumor vascularity at 35 mg/kg, ip administered after 9 days of tumor implantation for weekly 3 times measured on day 28 post-implantation; assay type: functional, organism-based; parameters: dose 35 mg/kg
Method in brief: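 50,000 B16-F10 melanoma cells injected SQ behind the ear of 8-week-old male athymic NCr nu/nu mice, 5–6 animals/group, two experiments. IP dosing in sterile water (from 30 mM DMSO stocks) Mon/Wed/Fri from day 9; shams got water. Tumors excised day 28, formalin-fixed, paraffin-embedded, H&E stained. Vessels counted per unit area in 5 fields at 100× and averaged. Mean ± SEM, one-way ANOVA, Neuman-Keuls.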

B16-F10 [8] = test: Antitumor activity against mouse B16F10 cells xenografted in NCr nu/nu mouse assessed as inhibition of lung metastasis at 35 mg/kg, ip administered after 9 days of tumor implantation for weekly 3 times measured on day 28 post-implantation by hematoxylin-eosin staining; assay type: functional, organism-based; parameters: dose 35 mg/kg
Method in brief: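 Male athymic NCr nu/nu mice (8 weeks) received 50,000 B16-F10 cells SQ behind the ear, 5–6/group, two experiments. Drug given IP in sterile water (from 30 mM DMSO stocks) Mon/Wed/Fri starting day 9; shams received water. On day 28 lungs excised, formalin-fixed, paraffin-embedded. Metastases per lung lobe counted on three H&E sections. Mean ± SEM, one-way ANOVA with Neuman-Keuls.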

B16-F10 [9] = details: Mus musculus, 10 mg/kg
B16-F10 [10] = details: Mus musculus, 10 mg/kg; remark: listed apart in the source
[11] = molecular target: T2, Platelet-derived growth factor receptor beta; test: Inhibition of PDGF-stimulated PDGFRbeta phosphorylation expressed in human SF-539 cells by chemiluminescence assay
B16-F10 [12] = details: Mus musculus, 10 mg/kg; remark: listed apart in the source

| SMILES | IC50 (A-431) | IC50 [1] | IC50 [2] | IC50 [3] | IC50 [4] | inhibition (B16-F10 [5]) | Ratio IC50 [6] | inhibition (B16-F10 [7]) | inhibition (B16-F10 [8]) | inhibition (B16-F10 [9]) | inhibition (B16-F10 [10]) | IC50 [11] | inhibition (B16-F10 [12]) |
| --- | --- | --- | --- | --- | --- | --- | --- | --- | --- | --- | --- | --- | --- |
| Clc1ccc(Cc2cc3c(Nc4cccc(Br)c4)ncnc3[nH]2)c(Cl)c1 | 4.5 µM | > 300 µM | > 300 µM | 220 µM | 151 µM |  |  |  |  |  |  |  |  |
| C#Cc1cccc(Nc2nc(N)nc3[nH]c(Cc4ccc(Cl)cc4Cl)cc23)c1 | 9.5 µM | 85.6 µM | 55.2 µM | > 300 µM | > 300 µM |  |  |  |  |  |  |  |  |
| Nc1nc(Nc2cccc(C(F)(F)F)c2)c2cc(Cc3ccc(Cl)cc3Cl)[nH]c2n1 | 195 µM | > 300 µM | 27.2 µM | > 300 µM | 156 µM |  |  |  |  |  |  |  |  |
| Nc1nc(Nc2ccc(Br)cc2Cl)c2cc(Cc3ccc(Cl)cc3Cl)[nH]c2n1 | 16.2 µM | 0.1 µM | > 300 µM | > 300 µM | > 300 µM | Active | 100 | Active | Active |  |  |  |  |
| FC(F)(F)c1cccc(Nc2ncnc3[nH]c(Cc4ccc(Cl)cc4Cl)cc23)c1 | > 300 µM | > 300 µM | 33.1 µM | 110 µM | > 300 µM |  |  |  |  |  |  |  |  |
| C#Cc1cccc(Nc2ncnc3[nH]c(Cc4ccc(Cl)cc4Cl)cc23)c1 | > 300 µM | > 300 µM | > 300 µM | 142 µM | > 300 µM |  |  |  |  |  |  |  |  |
| Nc1nc(Nc2ccc(Cl)cc2F)c2cc(Cc3ccc(Cl)cc3Cl)[nH]c2n1 | 4.9 µM | 45.7 µM | 2.5 µM | 24.6 µM | 70.9 µM |  | 0.26 |  |  |  |  |  |  |
| Cc1ccccc1Cc1cc2c(Nc3cccc(Br)c3)nc(N)nc2[nH]1 |  |  |  | > 50 µM |  | Active |  | Active | Active |  |  |  |  |
| Nc1nc(Nc2cccc(F)c2)c2cc(Cc3ccc(Cl)cc3Cl)[nH]c2n1 | 45.2 µM | 0.3 µM | 162 µM | 183 µM | 163 µM |  | 40 |  |  |  |  |  |  |
| Cc1ccccc1Cc1cc2c(Nc3cccc(Br)c3)ncnc2[nH]1 | 9.5 µM | 27.2 µM | > 300 µM | 182 µM | > 300 µM |  |  |  |  |  |  |  |  |
| Cc1[nH]c(/C=C2\C(=O)Nc3ccccc32)c(C)c1CCC(=O)O [ORANTINIB] |  |  |  |  |  |  |  |  |  | Active | Active | 0.1 µM | Active |
| Nc1nc(Nc2ccc(C(F)(F)F)c(F)c2)c2cc(Cc3ccc(Cl)cc3Cl)[nH]c2n1 | 13.8 µM | 113 µM | 91.7 µM | > 300 µM | > 300 µM |  |  |  |  |  |  |  |  |
| CC(C)c1ccc(Nc2nc(N)nc3[nH]c(Cc4ccc(Cl)cc4Cl)cc23)cc1 | 26.2 µM | 1.4 µM | 45.6 µM | 175 µM | 157 µM |  | 8 |  |  |  |  |  |  |
| COc1ccc(OC)c(Cc2cc3c(Nc4cccc(Br)c4)ncnc3[nH]2)c1 | 191 µM | > 300 µM | > 300 µM | 171 µM | > 300 µM |  |  |  |  |  |  |  |  |
| CC(C)c1ccccc1Nc1nc(N)nc2[nH]c(Cc3ccc(Cl)cc3Cl)cc12 | 160 µM | > 300 µM | 96.4 µM | 43 µM | 163 µM |  |  |  |  |  |  |  |  |
